In brackets after ≈: the same amount, converted by molar mass.
Assays:
Hepatitis C virus = test: Antiviral activity against HCV 1a infected in human HuH7 cells assessed as reduction of viral RNA level at 20 ug/ml […] by QRT-PCR analysis; type: functional, Hepacivirus hominis; conditions: subtype 1a, Huh-7
Hepatitis B virus [1] = test: Antiviral activity against HBV infected in human HepG2(2.2.15) cells assessed as inhibition of viral replication at 10 ug/ml […] relative to control; type: functional; conditions: HepG2 2.2.15, 48 h
Duck hepatitis B virus [2] = test: Antiviral activity against DHBV infected in duck hepatocytes assessed as inhibition of viral DNA replication after 15 days; conditions: Hepatocyte, 360 h
[3] = Cytotoxicity against human HuH7 cells after 2 days by XTT assay; type: cell-based, Huh-7
Outline: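 Huh-7 cells seeded at 1 × 10⁵ cells/well, allowed to attach 6–8 h, then medium replaced with compound at 200, 100, 50, 10 and 1 µg/mL; DMSO control. Incubated 2 days at 37 °C, XTT reagent added for 4 h at 37 °C, absorbance read at 450–500 nm; CC50 reported.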

Hepatitis B virus [4] = test: Antiviral activity against HBV infected in human HepG2(2.2.15) cells assessed as inhibition of viral replication after 2 days; type: functional, organism-based; conditions: HepG2 2.2.15, 48 h
Duck hepatitis B virus [5] = test: Antiviral activity against DHBV infected in duck hepatocytes assessed as inhibition of viral DNA replication at 10 ug/ml after 15 days relative to control; conditions: Hepatocyte, 360 h
Hepatitis B virus [6] = test: Antiviral activity against HBV infected in human HepG2(2.2.15) cells assessed as inhibition of viral replication at 5 ug/ml […] relative to control; type: functional; conditions: HepG2 2.2.15, 48 h
Duck hepatitis B virus [7] = test: Antiviral activity against DHBV infected in duck hepatocytes assessed as inhibition of viral DNA replication at 1 ug/ml after 15 days relative to control; conditions: Hepatocyte, 360 h
Duck hepatitis B virus [8] = test: Antiviral activity against DHBV infected in duck hepatocytes assessed as inhibition of viral DNA replication at 5 ug/ml after 15 days relative to control; conditions: Hepatocyte, 360 h
Duck hepatitis B virus [9] = test: Antiviral activity against DHBV infected in duck hepatocytes assessed as inhibition of viral DNA replication at 0.5 to 1 ug/ml after 15 days relative to control
Hepatitis B virus [10] = test: Antiviral activity against HBV infected in human HepG2(2.2.15) cells assessed as inhibition of viral replication at 0.5 to 1 ug/ml […] relative to control; type: functional

Row | SMILES | inhibition at 20 µg/mL (Hepatitis C virus) | inhibition at 10 µg/mL (Hepatitis B virus [1]) | EC50 (Duck hepatitis B virus [2]) | CC50 at 48 h [3] | EC50 (Hepatitis B virus [4]) | inhibition at 10 µg/mL (Duck hepatitis B virus [5]) | inhibition at 5 µg/mL (Hepatitis B virus [6]) | inhibition at 1 µg/mL (Duck hepatitis B virus [7]) | inhibition at 5 µg/mL (Duck hepatitis B virus [8]) | inhibition (INH) (Duck hepatitis B virus [9]) | inhibition (INH) (Hepatitis B virus [10])
1 | O=c1[nH]c(=O)n([C@H]2C[C@@H](Cl)[C@@H](CO)O2)cc1F | 30% | 50% | 10 µg/mL (≈ 37.8 µM) | > 200 µg/mL | 10 µg/mL (≈ 37.8 µM) | 50% | – | – | – | – | –
2 | Cc1cn([C@H]2C[C@H](Cl)[C@@H](CO)O2)c(=O)[nH]c1=O | 0% | 56% | 10 µg/mL (≈ 38.4 µM) | > 200 µg/mL | 10 µg/mL (≈ 38.4 µM) | 55% | – | – | – | – | –
3 | O=c1[nH]c(=O)n([C@H]2C[C@H](Cl)[C@@H](CO)O2)cc1F | 0% | 0% | – | > 200 µg/mL | – | 0% | – | – | – | – | –
4 | O=c1[nH]c(=O)n([C@H]2C[C@H](F)[C@@H](CO)O2)cc1F | 28% | 0% | – | > 100 µg/mL | – | 0% | – | – | – | – | –
5 | O=c1[nH]c(=S)ccn1[C@H]1C[C@H](F)[C@@H](CO)O1 | 0% | 20% | – | > 100 µg/mL | – | 25% | – | – | – | – | –
6 | O=c1[nH]c(=O)n([C@H]2C[C@H](F)[C@@H](CO)O2)cc1C(F)(F)F | 25% | 20% | – | > 100 µg/mL | – | 20% | – | – | – | – | –
7 | CCc1cn([C@H]2C[C@H](F)[C@@H](CO)O2)c(=O)[nH]c1=O | 0% | 0% | – | > 200 µg/mL | – | 0% | – | – | – | – | –
8 | O=c1[nH]c(=O)n([C@H]2C[C@H](F)[C@@H](CO)O2)cc1CO | 30% | 58% | 1 µg/mL (≈ 3.84 µM) | > 200 µg/mL | 5 µg/mL (≈ 19.2 µM) | 75% | 50% | 50% | – | – | –
9 | O=c1[nH]c(=O)n([C@H]2C[C@H](F)[C@@H](CO)O2)cc1O | 0% | 0% | – | > 100 µg/mL | – | 0% | – | – | – | – | –
10 | O=c1[nH]c(=S)c(F)cn1[C@H]1C[C@H](F)[C@@H](CO)O1 | 0% | 0% | – | > 100 µg/mL | – | 0% | – | – | – | – | –
11 | O=c1ccn([C@@H]2O[C@H](CO)[C@@H](F)[C@H]2F)c(=O)[nH]1 | 0% | 0% | – | > 200 µg/mL | – | 0% | – | – | – | – | –
12 | Cc1cn([C@@H]2O[C@H](CO)[C@@H](F)[C@H]2F)c(=O)[nH]c1=O | 0% | 0% | – | > 100 µg/mL | – | 0% | – | – | – | – | –
13 | O=c1[nH]c(=O)n([C@H]2C[C@H](F)[C@@H](CO)O2)cc1I | 40% | 60% | 5 µg/mL (≈ 14 µM) | < 100 µg/mL | 5 µg/mL (≈ 14 µM) | 63% | 50% | – | 50% | – | –
14 | Nc1ccn([C@@H]2CS[C@H](CO)O2)c(=O)n1 [LAMIVUDINE] | – | – | 0.05 µg/mL (≈ 0.218 µM) | – | – | – | – | – | – | 96% | 88%
15 | NC(=O)c1ncn([C@@H]2O[C@H](CO)[C@@H](O)[C@H]2O)n1 [RIBAVIRIN] | 50% | – | – | – | – | – | – | – | – | – | –

Source: ChEMBL document CHEMBL1268901, “Synthesis and in vitro antiviral activities of 3'-fluoro (or chloro) and 2',3'-difluoro 2',3'-dideoxynucleoside analogs against hepatitis B and C viruses” (Bioorg Med Chem, 2010)
